Measurements as given in ChEMBL document CHEMBL1154803, “Tetranortriterpenoids from Chisocheton paniculatus” (J Nat Prod, 2009).

Key:
HeLa = experiment: Cytotoxicity against human HeLa cells by MTT assay; format: functional, cell-based
How it was run: (§1)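 MTT assay per a literature method. HeLa (cervical) and SMMC7721 (hepatoma) cells came from the Cell Bank of the Shanghai Institute of Cell Biology. Fluorouracil served as positive control. Three independent replicates were run, and IC50 values were reported.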

SMMC-7721 = experiment: Cytotoxicity against human SMMC7721 cells by MTT assay; format: functional, cell-based; how it was run: as §1

SMILES | IC50 (HeLa) [µM] | IC50 (SMMC-7721) [µM]
C/C=C(\C)C(=O)O[C@@H]1[C@@H]2OC[C@]3(C)[C@H](OC(C)=O)C[C@H](OC(C)=O)[C@@](C)([C@@H]23)[C@H]2C[C@H](OC)O[C@H]3C[C@@H](C4=CCOC4=O)C(C)=C3[C@]12C [CHISONIMBOLININ A] | > 100 | > 100
C/C=C(\C)C(=O)O[C@@H]1[C@@H]2OC[C@]3(C)[C@H](OC(C)=O)C[C@H](O)[C@@](C)([C@@H]23)[C@H]2C[C@H](OC)O[C@H]3C[C@@H](C4=CCOC4=O)C(C)=C3[C@]12C [CHISONIMBOLININ B] | > 100 | 50
C/C=C(\C)C(=O)O[C@@H]1[C@@H]2OC[C@]3(C)[C@H](OC(=O)/C(C)=C/C)C[C@H](O)[C@@](C)([C@@H]23)[C@H]2C[C@H](OC)O[C@H]3C[C@@H](C4=CCOC4=O)C(C)=C3[C@]12C [CHISONIMBOLININ C] | 13 | 50
C/C=C(\C)C(=O)O[C@@H]1[C@@H]2OC[C@]3(C)[C@H](OC(C)=O)C[C@H](O)[C@@](C)([C@@H]23)[C@H]2C[C@H](O)O[C@H]3C[C@@H](C4=CCOC4=O)C(C)=C3[C@]12C [CHISONIMBOLININ D] | 32 | 50
C/C=C(\C)C(=O)O[C@@H]1[C@@H]2OC[C@]3(C)[C@H](OC(C)=O)C[C@H](O)[C@@](C)([C@@H]23)[C@H]2C[C@H](OCC)O[C@H]3C[C@@H](C4=CCOC4=O)C(C)=C3[C@]12C [CHISONIMBOLININ E] | > 100 | > 100
C/C=C(\C)C(=O)O[C@@H]1[C@@H]2OC[C@]3(C)[C@H](OC(C)=O)C[C@H](O)[C@@](C)([C@@H]23)[C@H]2CCO[C@H]3C[C@@H](C4=CCOC4=O)C(C)=C3[C@]12C [CHISONIMBOLININ F] | > 100 | > 100
C/C=C(\C)C(=O)O[C@@H]1[C@@H]2OC[C@]3(C)[C@H](OC(C)=O)C[C@H](OC(C)=O)[C@@](C)([C@@H]23)[C@H]2CCO[C@H]3C[C@@H](C4=CCOC4=O)C(C)=C3[C@]12C [CHISONIMBOLININ G] | > 100 | > 100
